From publication PMC8604211 (Clinical and Translational Science, 2021)
Values joined by “and” are separate entries in the source; they are usually repeats but may differ in a detail not shown here. Equal entries are not always repeated. Where two headings read alike, the source gives them in different places.

Experiments:
P-gp = P-gp (Homo sapiens, UniProt P08183); assay: P-gp bidirectional transport assay in human Caco-2 cell monolayers; assay type: in vitro ADME; details: Caco-2, pH 7.4
Clinical DDI study U107 = assay type: in vivo, human
Milademetan PBPK model = assay: Milademetan PBPK model; parameters: species or system human
How it was run: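 Minimal PBPK model with one adjusting compartment and ADAM absorption that includes intestinal P-gp; renal and biliary clearance set to zero. Vss, kin, kout, Vsac and oral clearance fitted to healthy-subject plasma data after a single fasted 100 mg oral dose.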

[1] = ref NCT01877382, cited from earlier work; for maximum tolerated dose: advanced solid tumors or lymphomas
[2] = Rat ADME study with [14C]milademetan; assay type: in vivo; details: single oral [14C]milademetan 30 mg/kg
[3] = Clinical food effect study; assay type: in vivo, human; details: high-calorie, high-fat meal vs fasted state; unpublished in-house data
CYP3A4 [4] = biological target: T1, CYP3A4 (Homo sapiens, UniProt P08684); assay: CYP3A inhibition; assay type: in vitro ADME; details: pooled human hepatic microsomes, probe midazolam
Target sequence in this assay (P08684 2-503): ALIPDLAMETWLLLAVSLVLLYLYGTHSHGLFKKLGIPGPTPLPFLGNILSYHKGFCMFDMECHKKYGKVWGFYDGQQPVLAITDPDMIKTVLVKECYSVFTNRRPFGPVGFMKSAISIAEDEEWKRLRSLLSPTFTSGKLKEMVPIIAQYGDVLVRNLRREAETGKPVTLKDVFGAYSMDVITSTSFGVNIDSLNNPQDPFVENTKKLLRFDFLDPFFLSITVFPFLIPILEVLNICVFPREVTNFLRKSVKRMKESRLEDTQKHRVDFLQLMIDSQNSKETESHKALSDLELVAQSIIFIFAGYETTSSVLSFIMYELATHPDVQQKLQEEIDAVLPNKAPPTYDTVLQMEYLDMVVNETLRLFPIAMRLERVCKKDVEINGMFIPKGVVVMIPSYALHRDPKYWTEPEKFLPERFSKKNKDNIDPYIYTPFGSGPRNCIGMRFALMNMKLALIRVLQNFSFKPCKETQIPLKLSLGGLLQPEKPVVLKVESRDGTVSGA

CYP3A4 [5] = biological target: T1, CYP3A4; assay: Incubation of [14C]milademetan with recombinant human CYP3A4; assay type: in vitro ADME; details: [14C]milademetan 1 µM, 60 min, unpublished in-house data
Target sequence in this assay (P08684 whole entry): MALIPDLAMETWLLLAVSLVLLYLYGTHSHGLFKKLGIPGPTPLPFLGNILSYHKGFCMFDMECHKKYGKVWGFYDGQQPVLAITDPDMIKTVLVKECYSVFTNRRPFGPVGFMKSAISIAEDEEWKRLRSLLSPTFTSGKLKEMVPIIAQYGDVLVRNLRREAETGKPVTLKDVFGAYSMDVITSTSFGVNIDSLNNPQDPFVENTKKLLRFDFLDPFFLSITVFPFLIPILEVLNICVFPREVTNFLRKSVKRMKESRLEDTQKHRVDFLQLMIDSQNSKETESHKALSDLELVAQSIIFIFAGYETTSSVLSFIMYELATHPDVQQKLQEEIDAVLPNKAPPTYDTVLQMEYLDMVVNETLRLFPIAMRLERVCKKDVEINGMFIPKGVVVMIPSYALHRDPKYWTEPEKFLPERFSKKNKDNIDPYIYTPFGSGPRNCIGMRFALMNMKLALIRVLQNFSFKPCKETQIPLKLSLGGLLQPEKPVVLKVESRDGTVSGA

[6] = Plasma protein unbound fraction measured in vitro; assay type: in vitro ADME
CYP3A5 = CYP3A5 (Homo sapiens, UniProt P20815); assay: Incubation of [14C]milademetan with recombinant human CYP3A5; assay type: in vitro ADME; details: [14C]milademetan 1 µM, 60 min, unpublished in-house data
[7] = Optimized by fitting clinical data (U107), milademetan alone, fasted
[8] = bile duct–cannulated rats, up to 48 h

Sequence of P-gp (P08183 whole entry): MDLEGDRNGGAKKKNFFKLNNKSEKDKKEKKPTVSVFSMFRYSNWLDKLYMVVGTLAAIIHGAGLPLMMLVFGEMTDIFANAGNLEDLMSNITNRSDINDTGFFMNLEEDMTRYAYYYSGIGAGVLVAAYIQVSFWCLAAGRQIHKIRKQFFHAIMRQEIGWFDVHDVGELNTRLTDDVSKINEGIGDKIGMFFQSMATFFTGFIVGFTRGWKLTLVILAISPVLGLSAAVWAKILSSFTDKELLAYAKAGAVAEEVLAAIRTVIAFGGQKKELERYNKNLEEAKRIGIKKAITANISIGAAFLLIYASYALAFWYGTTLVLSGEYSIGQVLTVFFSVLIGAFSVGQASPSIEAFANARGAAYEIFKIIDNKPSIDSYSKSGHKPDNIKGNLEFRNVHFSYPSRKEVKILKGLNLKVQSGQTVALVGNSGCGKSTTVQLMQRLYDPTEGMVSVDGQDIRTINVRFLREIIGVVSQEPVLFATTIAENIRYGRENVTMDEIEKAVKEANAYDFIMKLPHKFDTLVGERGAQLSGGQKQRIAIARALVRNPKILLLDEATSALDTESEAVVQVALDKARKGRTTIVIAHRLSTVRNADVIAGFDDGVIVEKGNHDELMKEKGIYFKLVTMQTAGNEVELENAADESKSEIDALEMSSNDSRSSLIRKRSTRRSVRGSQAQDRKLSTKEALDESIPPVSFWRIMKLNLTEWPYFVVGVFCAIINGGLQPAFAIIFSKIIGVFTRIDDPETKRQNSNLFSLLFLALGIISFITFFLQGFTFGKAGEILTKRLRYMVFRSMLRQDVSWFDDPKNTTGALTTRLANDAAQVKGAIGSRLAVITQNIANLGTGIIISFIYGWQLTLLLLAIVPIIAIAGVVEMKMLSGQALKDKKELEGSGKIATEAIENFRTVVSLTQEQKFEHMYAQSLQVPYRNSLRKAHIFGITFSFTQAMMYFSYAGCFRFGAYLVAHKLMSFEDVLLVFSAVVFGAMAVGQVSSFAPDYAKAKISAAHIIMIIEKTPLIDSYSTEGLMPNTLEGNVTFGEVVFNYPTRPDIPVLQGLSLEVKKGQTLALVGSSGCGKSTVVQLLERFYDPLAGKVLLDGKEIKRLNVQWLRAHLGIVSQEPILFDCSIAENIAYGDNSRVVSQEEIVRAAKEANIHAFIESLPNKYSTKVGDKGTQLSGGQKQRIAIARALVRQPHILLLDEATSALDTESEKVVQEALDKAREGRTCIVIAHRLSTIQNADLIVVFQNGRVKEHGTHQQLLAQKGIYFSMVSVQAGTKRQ
Sequence of CYP3A5 (P20815 whole entry): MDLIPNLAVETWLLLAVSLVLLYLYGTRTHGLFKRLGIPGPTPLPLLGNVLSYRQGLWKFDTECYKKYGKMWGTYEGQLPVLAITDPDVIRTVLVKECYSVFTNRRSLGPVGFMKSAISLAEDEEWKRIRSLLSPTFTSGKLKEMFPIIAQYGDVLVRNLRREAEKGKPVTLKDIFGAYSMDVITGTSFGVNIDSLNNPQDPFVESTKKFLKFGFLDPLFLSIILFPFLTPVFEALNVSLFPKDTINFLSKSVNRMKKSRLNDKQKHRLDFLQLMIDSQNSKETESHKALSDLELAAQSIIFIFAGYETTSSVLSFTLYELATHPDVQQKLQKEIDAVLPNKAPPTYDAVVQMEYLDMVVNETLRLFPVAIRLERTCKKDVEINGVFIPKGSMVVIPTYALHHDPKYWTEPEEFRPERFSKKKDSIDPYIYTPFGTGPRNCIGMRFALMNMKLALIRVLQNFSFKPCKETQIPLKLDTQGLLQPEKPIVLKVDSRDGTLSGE

Work on `CC(C)NCC(O)COc1cccc2ccccc12` (stereo not drawn) [Propranolol, reference compound] yielded a Papp (P-gp) of 43 ×10⁻⁶ cm/s.

With `CC1(C)CCC2(CC1)N[C@@H](C(=O)N[C@@H]1CC[C@@H](C(N)=O)OC1)[C@H](c1ccnc(Cl)c1F)[C@]21C(=O)Nc2cc(Cl)ccc21` [milademetan] the CL/F (Clinical DDI study U107; 100 mg alone, fasted (sequence AB, treatment A), geometric mean (CV%)) was 6.8 L/h and 6.80 L/h and 6.80 (33.5) L/h, the CL/F (Clinical DDI study U107; 100 mg with itraconazole (treatment B), geometric mean (CV%)) was 3.13 L/h and 3.13 (35.4) L/h and the CL/F (Clinical DDI study U107; 100 mg with posaconazole (treatment C), geometric mean (CV%)) was 2.91 L/h and 2.91 (25.5) L/h. It also gave an AUC(0-t) (Clinical DDI study U107; human, plasma, oral, 100 mg, AUClast, 100 mg alone, 2 h following a full meal (sequence AC, treatment A), geometric mean (CV%)) of 13500 ng·h/mL, a Cmax (Clinical DDI study U107; human, plasma, oral, 100 mg, Cmax, 100 mg alone, 2 h following a full meal (sequence AC, treatment A), geometric mean (CV%)) of 675 ng/mL and a Tmax (Clinical DDI study U107; human, plasma, oral, 100 mg, Tmax, 100 mg alone, 2 h following a full meal (sequence AC, treatment A), median (minimum–maximum)) of 3.03 h. For the same compound, the Vd/F (Clinical DDI study U107; human, plasma, oral, 100 mg, Vz/F, 100 mg alone, 2 h following a full meal (sequence AC, treatment A), geometric mean (CV%)) was 223 L, the half-life (Clinical DDI study U107; human, plasma, oral, 100 mg, t1/2, 100 mg alone, 2 h following a full meal (sequence AC, treatment A), arithmetic mean (SD)) was 21.3 h and the “Vsac (volume of single adjusting compartment)” value (Milademetan PBPK model; [7]) was 0.5 L/kg. For the same compound, the “kin (first-order rate constant to single adjusting compartment)” value (Milademetan PBPK model; [7]) was 0.07 h⁻¹, the “kout (first-order rate constant from single adjusting compartment)” value (Milademetan PBPK model; [7]) was 0.07 h⁻¹ and the “CLint,CYP3A4 (CYP3A4-specific intrinsic clearance)” value (Milademetan PBPK model; Optimized by fitting clinical data (U107), milademetan and itraconazole sequence) was 0.459 µL/min/pmol of isoform. The “oral clearance (CLpo), optimized” value (Milademetan PBPK model; fitted to period one of sequence AB (alone, fasted), U107) was 8.5 L/h, the microsomal CLint (Milademetan PBPK model; human) was 40.2 µL/min/mg and the “fmCYP3A4 (fraction metabolized by CYP3A4)” value (Milademetan PBPK model; optimized to recover observed AUCR and CmaxR of sequence AB (itraconazole)) was 0.58. For the same compound, the accumulation at steady-state ([1]; 120 mg q.d. 21/28, after 18–21 days of continuous dosing) was 1.8 fold, the “dose proportionality of systemic exposure” value ([1]; dose range 15–340 mg) was “dose‐proportional increase in systemic drug exposure” and the maximum tolerated dose ([1]; q.d. 3/14 × 2 schedule) was 260 mg. For the same compound, the maximum tolerated dose ([1]; q.d. 21/28 schedule) was 160 mg, the “biliary excretion of radioactivity” value [2, 8] was 20.4 ± 1.8 % of the dose and the “radioactivity recovered in feces” value [2, 8] was 75.1 ± 3.3 % of the dose. For the same compound, the “radioactivity recovered in feces” value ([2]; noncannulated rats, after 168 hours) was 94.2 ± 0.7%, the “reduction of exposure (AUC) with food” value [3] was 24% and the KI (inactivation) (CYP3A4 [4]) was 60.5 µM. For the same compound, the Ki (CYP3A4 [4]) was 4.2 µM, the remaining parent (CYP3A4 [5]) was 61 % of the total radioactivity and the Papp at 120 min (P-gp) was 17 ×10⁻⁶ cm/s. For the same compound, the fraction unbound [6] was 0.02 and the remaining parent (CYP3A5) was 84 % of the total radioactivity.
